# Reference: article PMC7615941 (Cell, 2023)
# T1: mouse C5a receptor 1, FLAG-tagged, expressed in Sf9 for cryo-EM (mouse, UniProt P30993 2-351, alkylated with iodoacetamide)
# T1 sequence: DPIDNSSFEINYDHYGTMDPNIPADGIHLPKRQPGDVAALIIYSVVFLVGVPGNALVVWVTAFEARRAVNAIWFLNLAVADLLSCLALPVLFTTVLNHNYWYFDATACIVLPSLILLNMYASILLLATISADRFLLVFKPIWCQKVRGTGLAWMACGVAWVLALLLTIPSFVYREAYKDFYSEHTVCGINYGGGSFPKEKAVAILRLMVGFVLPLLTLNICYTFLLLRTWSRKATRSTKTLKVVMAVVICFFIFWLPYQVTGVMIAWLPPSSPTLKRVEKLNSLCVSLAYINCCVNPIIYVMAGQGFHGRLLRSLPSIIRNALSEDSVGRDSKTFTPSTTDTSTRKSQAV
# T2: human C5a receptor 1, FLAG-tagged, expressed in Sf9 for cryo-EM (human, UniProt P21730 2-350, alkylated with iodoacetamide)
# T2 sequence: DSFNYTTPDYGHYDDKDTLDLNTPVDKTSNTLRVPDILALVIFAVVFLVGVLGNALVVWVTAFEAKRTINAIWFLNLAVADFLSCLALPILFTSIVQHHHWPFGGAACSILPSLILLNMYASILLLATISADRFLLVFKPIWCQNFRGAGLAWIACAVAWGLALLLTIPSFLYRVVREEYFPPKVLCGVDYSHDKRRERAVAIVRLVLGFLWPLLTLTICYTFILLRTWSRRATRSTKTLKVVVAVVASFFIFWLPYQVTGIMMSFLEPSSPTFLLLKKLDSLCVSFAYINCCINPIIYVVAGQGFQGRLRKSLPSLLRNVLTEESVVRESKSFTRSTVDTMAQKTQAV
# T3: mC5aR1 (Mus musculus, UniProt P30993)
# T3 sequence (P30993 1-351): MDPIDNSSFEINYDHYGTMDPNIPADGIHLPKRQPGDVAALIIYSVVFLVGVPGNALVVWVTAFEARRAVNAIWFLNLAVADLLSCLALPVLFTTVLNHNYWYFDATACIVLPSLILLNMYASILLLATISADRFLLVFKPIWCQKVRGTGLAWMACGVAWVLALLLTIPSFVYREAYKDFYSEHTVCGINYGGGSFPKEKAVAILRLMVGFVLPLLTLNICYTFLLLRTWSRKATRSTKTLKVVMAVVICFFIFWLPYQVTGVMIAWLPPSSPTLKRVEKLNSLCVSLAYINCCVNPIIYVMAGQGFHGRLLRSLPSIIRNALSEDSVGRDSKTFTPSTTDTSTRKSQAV
# T4: C3aR (Homo sapiens, UniProt Q16581)
# T4 sequence (Q16581 1-482): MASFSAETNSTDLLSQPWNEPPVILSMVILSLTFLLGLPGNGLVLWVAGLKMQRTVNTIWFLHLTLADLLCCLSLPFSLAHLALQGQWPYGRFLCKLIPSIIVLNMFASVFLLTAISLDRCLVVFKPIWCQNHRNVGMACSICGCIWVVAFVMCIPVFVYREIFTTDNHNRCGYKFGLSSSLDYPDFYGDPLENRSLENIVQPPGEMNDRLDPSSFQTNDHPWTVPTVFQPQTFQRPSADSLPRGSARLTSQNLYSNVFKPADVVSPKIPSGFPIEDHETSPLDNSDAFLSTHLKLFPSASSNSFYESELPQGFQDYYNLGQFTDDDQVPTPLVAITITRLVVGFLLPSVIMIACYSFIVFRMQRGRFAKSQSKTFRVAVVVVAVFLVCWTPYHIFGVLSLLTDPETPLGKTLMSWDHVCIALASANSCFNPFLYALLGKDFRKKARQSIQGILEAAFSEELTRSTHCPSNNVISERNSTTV
# Legend:
# [1] = target: C3aR with C-terminal SmBiT, in HEK-293 cells (human) (UniProt Q16581)
# C5aR1 = test: G-protein coupling and βarr recruitment, C5aR1; assay type: cell-based; settings: Figure 7A
# [2] = target: T1, mouse C5a receptor 1, FLAG-tagged, …; test: cryo-EM structure
# [3] = target: T2, human C5a receptor 1, FLAG-tagged, …; test: cryo-EM structure
# mC5aR1 [4] = target: T3, mC5aR1; test: NanoBiT βarr1/2 recruitment and endosomal trafficking, mC5aR1; assay type: cell-based; settings: Figures 1I-1P, C5a^pep compared with hC5aR1
# How it was run: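 HEK-293 cells, PEI transfection (DNA:PEI 1:3). Recruitment used 1 μg mC5aR1-SmBiT (C-terminal) with 3.5 μg LgBiT-βarr1/2 (N-terminal). Trafficking used N-SmBiT-βarr1/2 with N-LgBiT-FYVE. After 16-18 h, cells went into HBSS, 0.01% BSA, 5 mM HEPES pH 7.4, 10 μM coelenterazine at 0.1 million/100 μL. Incubation 90 min 37 °C, then 30 min RT. Three basal luminescence reads, then serially diluted ligand.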
# mC5aR1 [5] = target: T3, mC5aR1; test: GloSensor-based cAMP assay; assay type: cell-based
# C3aR = target: T4, C3aR; test: GloSensor-based cAMP assay; assay type: cell-based; settings: Figure 7A; only at moderately high concentration (i.e., 1 μM)
# Sequence of human complement anaphylatoxin C3a (P01024 672-748): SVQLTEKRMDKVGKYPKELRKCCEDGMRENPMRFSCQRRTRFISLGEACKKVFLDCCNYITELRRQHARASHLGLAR
molecule,measurement,setting,value
"EP141, pentadecameric peptide derived from and modified based on the carboxyl terminus of C3a","Emax of βarr1/2 recruitment to C3aR (NanoBiT), relative to C3a",[1],55 to 65 % of C3a
human complement anaphylatoxin C3a (from UniProt P01024 672-748) (ligand),EC50 of βarr1/2 recruitment to C3aR (NanoBiT),[1],10 to 20 nM
"C3a: complement anaphylatoxin, 77 amino acids, four-helix bundle; natural agonist of C3aR",transducer-coupling response at C5aR1,C5aR1,did not exhibit any measurable transducer-coupling response
"human complement anaphylatoxin C5a (ligand, UniProt P01031 678-751, looked up) TLQKKIEEIAAKYKHSVVKKCCYDGACVNNDETCEQRAARISLGPRCIKAFTECCVVASQLRANISHKDMQLGR",binding result,[2],binds
same,binding result,[3],binds
"C5a: complement anaphylatoxin, 74 amino acids, four-helix bundle; natural agonist of C5aR1 (protein, left off: Trx, N-terminal, cleaved | His6, N-terminal, cleaved) TLQKKIEEIAAKYKHSVVKKCCYDGACVNNDETCEQRAARISLGPRCIKAFTECCVVASQLRANISHKDMQLGR","agonism, βarr recruitment and endosomal trafficking",mC5aR1 [4],full agonism
same,"potency at mC5aR1 compared with hC5aR1, cAMP response",mC5aR1 [5]; Figures 1G and 1H,slightly lower potency
same,"agonism, G-protein-mediated cAMP response","mC5aR1 [5]; Figures 1G and 1H, mC5aR1",full agonists
same,"difference between human and mouse C5aR1, G-protein coupling",mC5aR1 [5]; human vs mouse C5aR1,only a small difference
same,cross-reactivity with C3aR in G-protein-coupling assay,C3aR,some cross-reactivity
